In publication PMC11704051 (Nature Communications, 2025):
“And” between values parts separate entries of the source, which are not always exact repeats. Equal entries are not always repeated.

Experiments:
[1] = test system: patients with advanced malignancies; assay: Phase 1 trial: safety and tolerability; assay type: in vivo, human; conditions: for DLT: cycle 1; for Patients with any TRAE / TRAE Anemia / TRAE Blood bilirubin increased/hyperbilirubinemia / TRAE Diarrhea / TRAE Fatigue / TRAE Nausea / TRAE Rash (rash, rash macular, rash maculo-popular) / TRAE Thrombocytopenia /platelet count decrease: n = 40
Outline: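 Monitoring covered AEs graded by NCI-CTCAE v4.03, SAEs, laboratory values, clinical examinations, vital signs, ECOG status, ophthalmology and ECG. DLTs were assessed over cycle 1 (28 days) of oral single-agent dosing (50–400 mg QD, 200 mg BID). Escalation used a two-parameter BLRM with EWOC: reference 650 mg total daily dose, target DLT interval [0.16, 0.33], <25% chance of excessive toxicity, increments ≤100%.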

[2] = test system: MTAP-deleted cancer cell lines; conditions: multiple MTAP-deleted cancer cell lines; cited from earlier work
[3] = Plasma pharmacokinetics of AG-270/S095033; assay type: in vivo, human
SDMA residues = assay: SDMA by IHC; assay type: in vivo, human; conditions: NSCLC patient, 50 mg QD
Outline: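 Paired core-needle biopsies (archival or fresh) were taken at screening/baseline and at the end of cycle 1. Tissue was fixed in 10% […] buffered formalin and paraffin-embedded. H&E confirmed tumour content, and SDMA in tumour cells was scored by IHC as an H-score. Paired comparison used a two-sided Wilcoxon matched-pairs test.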

UGT1A1 = conditions: known potential; cited from earlier work
[4] = test system: advanced solid tumors with homozygous deletion of CDKN2A/MTAP and/or loss of MTAP protein; assay: Phase 1 trial: antitumor activity by RECIST v1.1, treatment duration; assay type: in vivo, human
Outline: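 Adults with advanced solid tumour or lymphoma (homozygous CDKN2A and/or MTAP deletion by local FISH or sequencing, and/or central MTAP IHC with ≤20% positive tumour cells) took test compound orally on an empty stomach. Dosing was 50–400 mg QD or 200 mg BID: a single dose on C0D-3, then daily from C1D1 in 28-day cycles until progression or toxicity. Local investigators scored response by RECIST v1.1 (Lugano for lymphoma).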

SAM = assay: Plasma SAM concentration; assay type: in vivo, human
Outline: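 Plasma SAM was quantified by LC-MS/MS. Baseline blood was drawn twice at screening and before the single oral dose on C0D-3. At steady state (C1D15) sampling was pre-dose and 0.5, 1, 2, 3, 4, 6, 8 and 24 h post-dose, with daily oral dosing at 50–400 mg QD or 200 mg BID. The read-out was percent change from baseline.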

mouse = mouse GLP toxicology study, non-tolerated doses; cited from earlier work
methionine = assay: Plasma methionine concentration; assay type: in vivo, human; conditions: steady state (C1D15)
OATP1B1 = conditions: known potential; cited from earlier work
MTAP-null tumors = conditions: cited from earlier work
[5] = test system: MTAP-deleted urothelial cancer and lung cancer; conditions: cited from earlier work
[6] = monotherapy expansion, MTAP-deleted urothelial cancer and lung cancer

## COc1ccc(-c2c(Nc3ccccn3)[nH]c3c(C4=CCCCC4)c(-c4ccccc4)nn3c2=O)cc1 [AG-270/S095033]
[1]; 200 mg BID
  Patients with dose-limiting ≥grade 3 / acute liver injury: two patients
  Severity of thrombocytopenia: Higher grade thrombocytopenia
[1]; 1 patient at 100 mg QD
  DLT: Grade 2 hypersensitivity reaction
[1]; 1 patient at 150 mg QD
  DLT: Grade 3 hyperbilirubinemia and Grade 3 maculo-papular rash
[1]; 1 patient at 200 mg QD
  DLT: Grade 3 neutrophil count decreased
[1]; 40 patients
  Patients who experienced a TEAE of Grade ≥3: 67.5%
  Patients with AEs leading to permanent treatment discontinuation: 5.0%
  Patients with TRAEs of Grade ≥3: 17.5%
  Patients with at least one DLT during cycle 1: 10%
  Patients with fatal SAEs (none related to treatment): 5.0%
  Patients with serious adverse events (SAEs) regardless of relationship: 57.5%
  Patients with worst post-baseline ECOG score of 2: 20.0%
  Patients with worst post-baseline ECOG score of 3: 2.5%
  SAE abdominal pain: 5.0%
  SAE liver injury: 5.0%
  SAE pancreatitis: 5.0%
  SAE sepsis: 5.0%
  SAE tumor pain: 5.0%
  TEAE non-serious blurred vision (not related to treatment): 5%
  TEAE non-serious supraventricular tachycardia: 2.5%
  TEAE non-serious tachycardia: 5%
  TEAE optic disc hemorrhage (not related to treatment): 2.5%
  TEAE retinal hemorrhage (not related to treatment): 2.5%
  TEAE serious atrial fibrillation: 2.5%
  TEAE serious electrocardiogram T wave inversion: 2.5%
  TEAE serious sinus tachycardia: 2.5%
  TRAE blood bilirubin increase, any grade: 15%
  TRAE hyperbilirubinemia, any grade: 12.5%
  TRAE thrombocytopenia, any grade: 10%
[1]; All Grades
  Patients with any TRAE: 28 n (%) and 28 (70.0) n (%)
  TRAE Anemia: 4 n (%) and 4 (10.0) n (%)
  TRAE Blood bilirubin increased/hyperbilirubinemia: 10 n (%) and 10 (25.0) n (%)
  TRAE Diarrhea: 3 (7.5) n (%)
  TRAE Fatigue: 10 n (%) and 10 (25.0) n (%)
  TRAE Nausea: 3 (7.5) n (%)
  TRAE Rash (rash, rash macular, rash maculo-popular): 6 (15.0) n (%)
  TRAE Thrombocytopenia /platelet count decrease: 7 (17.5) n (%)
[1]; Grade 1
  Patients with any TRAE: 10 (25.0) n (%)
  TRAE Anemia: 1 (2.5) n (%)
  TRAE Blood bilirubin increased/hyperbilirubinemia: 1 (2.5) n (%)
  TRAE Diarrhea: 2 (5.0) n (%)
  TRAE Fatigue: 3 (7.5) n (%)
  TRAE Nausea: 3 (7.5) n (%)
  TRAE Rash (rash, rash macular, rash maculo-popular): 3 (7.5) n (%)
  TRAE Thrombocytopenia /platelet count decrease: 2 (5.0) n (%)
[1]; Grade 2
  Patients with any TRAE: 11 (27.5) n (%)
  TRAE Anemia: 2 (5.0) n (%)
  TRAE Blood bilirubin increased/hyperbilirubinemia: 6 (15.0) n (%)
  TRAE Diarrhea: 1 (2.5) n (%)
  TRAE Fatigue: 7 (17.5) n (%)
  TRAE Nausea: 0 n (%)
  TRAE Rash (rash, rash macular, rash maculo-popular): 1 (2.5) n (%)
  TRAE Thrombocytopenia /platelet count decrease: 2 (5.0) n (%)
[1]; Grade 3
  Patients with any TRAE: 6 (15.0) n (%)
  TRAE Anemia: 1 (2.5) n (%)
  TRAE Blood bilirubin increased/hyperbilirubinemia: 4 (10.0) n (%)
  TRAE Diarrhea: 0 n (%)
  TRAE Fatigue: 0 n (%)
  TRAE Nausea: 0 n (%)
  TRAE Rash (rash, rash macular, rash maculo-popular): 2 (5.0) n (%)
  TRAE Thrombocytopenia /platelet count decrease: 3 (7.5) n (%)
[1]; Grade 4
  Patients with any TRAE: 1 (2.5) n (%)
  TRAE Anemia: 0 n (%)
  TRAE Blood bilirubin increased/hyperbilirubinemia: 0 n (%)
  TRAE Diarrhea: 0 n (%)
  TRAE Fatigue: 0 n (%)
  TRAE Nausea: 0 n (%)
  TRAE Rash (rash, rash macular, rash maculo-popular): 0 n (%)
  TRAE Thrombocytopenia /platelet count decrease: 0 n (%)
[1]; between the 100 mg and 400 mg dose levels
  Treatment-related increases in transaminases: Low grade (Grade 1–2)
[1]; doses between 100 and 200 mg QD
  Severity of thrombocytopenia: largely Grade 1–2
[1]; in vivo
  Effect on ECG parameters: no discernable effect
  Time to resolution of erythematous rashes after stopping treatment: ≤ 1 week
[1]; maximum post-baseline value
  Patients with PR interval >200 ms: 10.0%
  Patients with QRS duration >120 ms: 7.5%
  Patients with QT/QTc interval >450 ms: 15.0%
  Patients with QT/QTc interval increase from baseline >30 ms: 10.0%
[1]; n=40
  Patients with any TEAE: 40 N (%)
  TEAE Blood bilirubin increased: 9 N (%)
  TEAE Decreased appetite: 8 N (%)
  TEAE Diarrhoea: 8 N (%)
  TEAE Dyspnoea: 8 N (%)
  TEAE Fatigue: 17 N (%)
  TEAE Nausea: 13 N (%)
  ≥ Grade 3 TEAE Bilirubin increased: 4 N (%)
[1]; ophthalmologic examinations at screening and during treatment
  Treatment-related clinically significant retinopathy: No treatment-related events of clinically significant retinopathy were reported
[1]; oral, 28-day cycles
  Maximum tolerated dose (MTD): 200 mg QD
[1]; patients, across doses
  Increases in unconjugated bilirubin: Asymptomatic, exposure-dependent and reversible increases in unconjugated bilirubin were observed starting at 100 mg QD
[2]
  Effect on cell proliferation: robust decrease in cell proliferation
[3]; 50 mg to 200 mg
  Increase of plasma concentrations with dose: dose-proportional manner from 50 mg to 200 mg
[3]; 400 mg QD
  Exposure relative to dose: less than dose proportional
[3]; human, plasma, oral, Geometric mean Cmax, range across the dosing cohorts, C1D15
  Cmax: 1710 to 13600 ng/mL
[3]; human, plasma, oral, Geometric mean accumulation-based (effective) half-life (T½eff), range, C1D15, 50 to 200 mg QD and 200 mg BID
  half-life: 43 to 99 h
[3]; human, plasma, oral, Median Tmax, range across the dosing cohorts, C1D15
  Tmax: 1 to 6 h
[3]; human, plasma, oral, Median terminal half-life (t½), range across the tested doses
  half-life: 16 to 38 h
[3]; most of the cohorts
  Time at which steady-state was achieved (mean plasma trough concentrations): ≤ 15 days
SDMA residues
  SDMA reduction after 1 cycle of treatment: 39%
UGT1A1
  Inhibition of UGT1A1: inhibit
[4]; 40 patients
  Patients with SD for 4 months or longer: 12.5%
[4]; 40 patients, 95%–CI 7.3, 32.8
  Disease control rate (CR+PR+SD≥16 weeks): 17.5%
[4]; Total (n=40)
  BOR Not evaluable (NE): 7 n (%)
  BOR Partial response (PR): 2 n (%)
[4]; patient, sex cord stromal cell cancer, 100 mg QD
  Duration of partial response: 28 months
SAM; C1D15, 400 mg QD
  Mean reduction from baseline plasma SAM concentration: ~ 54%
SAM; C1D15, 50–200 mg QD and 200 mg BID
  Decrease of plasma SAM concentration from baseline, range across doses: 65–70%
mouse
  Retinal finding: non-reversible retinal atrophy at non-tolerated doses
methionine
  Change in plasma methionine concentrations: increases in methionine concentrations in a drug exposure-dependent manner up to 200 mg QD
OATP1B1
  Inhibition of hepatocyte transporter OATP1B1: inhibit
MTAP-null tumors; mice bearing MTAP-null tumors
  Effect on SAM levels: reduce the levels of SAM in both plasma and tumor tissue
  Effect on tumor growth: inhibit tumor growth in a dose- and drug exposure-dependent manner
MTAP-null tumors; preclinical models
  Reduction in plasma SAM concentration associated with maximum tumor growth inhibition: 60–80%

## Nc1nc(=O)n(-c2ccccc2Cl)c2nc(C(F)(F)F)ccc12 [IDE397]
[5]; Phase 2 expansion, squamous NSCLC and bladder cancer
  Patients achieving a PR: two out of eight patients
[5]; [6]
  Disease control rate: ~ 94%
  Overall response rate: ~ 39%
  ctDNA molecular response rate: ~ 81%
